Reference: article PMC9064169 (ACS chemical biology, 2021)
Substitutions are numbered along the chain they refer to. “Also recorded” adds a separate entry of the source. Read-outs that look alike come from different tables or passages of the source.

Key:
[1] = molecular target: Nurr1 ligand binding domain (LBD) (Homo sapiens, UniProt P43354); test: Microscale thermophoresis
How it was run: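 KD for the Nurr1 LBD measured by microscale thermophoresis, with 0.1% of the surfactant Pluronic F127 present. To exclude non-specific binding by aggregates, the assay was repeated at increasing Pluronic F127 concentrations. Values are from three or more independent measurements ± SD.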

[2] = molecular target: T1, Arg563Ala His516Ala double mutant Nurr1 LBD (Homo sapiens, UniProt P43354, H516A/R563A); test: MST binding to Arg563Ala/His516Ala double mutant Nurr1 LBD
T1 sequence (P43354 360-595 H516A/R563A limits assumed): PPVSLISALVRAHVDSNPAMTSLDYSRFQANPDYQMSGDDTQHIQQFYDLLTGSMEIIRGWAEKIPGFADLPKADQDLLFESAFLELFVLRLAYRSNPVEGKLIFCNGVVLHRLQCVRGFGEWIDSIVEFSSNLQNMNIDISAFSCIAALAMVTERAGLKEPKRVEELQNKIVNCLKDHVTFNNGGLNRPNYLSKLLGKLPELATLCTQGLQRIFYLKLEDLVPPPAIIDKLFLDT

[3] = molecular target: His516Ala mutant Nurr1 LBD (Homo sapiens, UniProt P43354, H516A); test: MST binding to His516Ala mutant Nurr1 LBD
Chain of His516Ala mutant Nurr1 LBD (P43354 360-595 H516A limits assumed): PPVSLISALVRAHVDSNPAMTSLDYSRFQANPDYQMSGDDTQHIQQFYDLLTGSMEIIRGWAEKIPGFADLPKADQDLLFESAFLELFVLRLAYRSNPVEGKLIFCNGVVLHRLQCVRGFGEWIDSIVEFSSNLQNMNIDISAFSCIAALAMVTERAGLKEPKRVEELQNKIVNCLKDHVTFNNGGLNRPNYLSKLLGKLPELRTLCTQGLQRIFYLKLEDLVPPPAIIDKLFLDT

MN9D cells = test: Cytotoxicity / viability in MN9D cells; format: cell-based; details: 24 h treatment
[4] = Chemical stability in solution; format: physicochemical; details: observed during data acquisition; see references 26-28
[5] = molecular target: endogenous full-length Nurr1 (Mus musculus, UniProt Q06219); test: qPCR of Nurr1 target gene transcripts; format: cell-based; details: 24 h
Chain of endogenous full-length Nurr1 (Q06219 whole entry): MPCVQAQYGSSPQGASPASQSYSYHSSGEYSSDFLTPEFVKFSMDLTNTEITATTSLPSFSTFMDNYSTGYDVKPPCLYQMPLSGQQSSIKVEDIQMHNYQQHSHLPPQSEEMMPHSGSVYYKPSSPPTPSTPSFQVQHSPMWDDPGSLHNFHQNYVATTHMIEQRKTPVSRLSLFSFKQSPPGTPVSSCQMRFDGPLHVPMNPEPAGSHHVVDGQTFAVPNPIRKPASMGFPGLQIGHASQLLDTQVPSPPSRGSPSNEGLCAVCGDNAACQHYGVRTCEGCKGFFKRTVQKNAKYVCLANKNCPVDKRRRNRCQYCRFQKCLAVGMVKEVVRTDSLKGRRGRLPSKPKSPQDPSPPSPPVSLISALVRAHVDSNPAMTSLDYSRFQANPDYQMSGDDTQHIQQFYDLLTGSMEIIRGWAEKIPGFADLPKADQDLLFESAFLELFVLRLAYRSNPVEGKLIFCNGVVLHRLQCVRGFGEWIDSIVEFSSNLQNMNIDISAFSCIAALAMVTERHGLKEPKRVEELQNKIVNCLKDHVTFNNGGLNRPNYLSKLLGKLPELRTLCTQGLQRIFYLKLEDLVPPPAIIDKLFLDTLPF
How it was run: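 Mouse MN9D cells treated with test compound at 10 μM, or over a concentration series, for 24 h. Vehicle was DMSO. mRNA was isolated and Th and Vmat2 transcripts were measured by qPCR. Values were normalized to housekeeping gene Hprt and expressed as fold-change over DMSO-treated cells. Values are from three or more independent measurements ± SD.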

[6] = molecular target: T2, Arg563Ala mutant Nurr1 LBD (Homo sapiens, UniProt P43354, R563A); test: MST binding to Arg563Ala mutant Nurr1 LBD
T2 sequence (P43354 360-595 R563A limits assumed): T1 sequence (P43354 360-595 H516A/R563A limits assumed) with A157H

LBD of RXRα = molecular target: T3, LBD of RXRα (Homo sapiens, UniProt P19793); test: Binding to the LBD of RXRα
T3 sequence (P19793 227-458 limits assumed): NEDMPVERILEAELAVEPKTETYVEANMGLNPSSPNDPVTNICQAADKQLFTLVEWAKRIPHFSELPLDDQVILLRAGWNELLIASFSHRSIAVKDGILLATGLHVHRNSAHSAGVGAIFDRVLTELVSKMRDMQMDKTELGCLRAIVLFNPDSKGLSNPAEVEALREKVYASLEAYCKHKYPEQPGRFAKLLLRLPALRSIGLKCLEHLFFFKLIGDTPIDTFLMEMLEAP

[7] = molecular target: full-length Nurr1 (NBRE response element) (Homo sapiens, UniProt P43354); test: Luciferase reporter assay, full-length receptor on NBRE response element; format: cell-based
Chain of full-length Nurr1 (NBRE response element) (P43354 whole entry, species assumed): as the sequence (Q06219 whole entry) above, with S131T, S134G, D354E counted along it

[8] = cited from earlier work
zebrafish = details: cited from earlier work
[9] = MN9D cells, 10 μM, normalized to Hprt

Chain of Nurr1 ligand binding domain (LBD) (P43354 360-595 limits assumed): as the sequence (P43354 360-595 H516A limits assumed) above, with A157H counted along it

Compound: CCN(CC)Cc1cc(Nc2ccnc3cc(Cl)ccc23)ccc1O [amodiaquine, reference compound]
- Kd [1]: 8 ± 1.5 µM

Compound: Clc1ccc2[nH]ccc2c1 [5-chloroindole]
- Improvement of affinity relative to wildtype, double mutant [2]: ~ 2 fold
- Improvement of affinity relative to wildtype, His516Ala mutant [3]: ~ 2 fold
- Cytotoxicity in MN9D cells (MN9D cells): non-cytotoxic; also recorded: not cytotoxic
- Chemical stability in solution [4]: stable
- Vmat2 expression, fold-change relative to vehicle (DMSO) [5, 9]: 2.4 fold
- Potency in MN9D cells compared with reference ligands ([5]; Th and Vmat2 expression): superior to that of DHI and amodiaquine
- Effect of increasing surfactant concentration on affinity for the Nurr1 LBD ([1]; MST binding assay): only has a minor effect
- Affinity for the Nurr1 LBD compared with reference ligands ([1]; in vitro and in luciferase reporter assays): comparable to DHI and amodiaquine
- Improvement of affinity relative to wildtype, Arg563Ala mutant [6]: ~ 2 fold
- Saturable binding to the LBD of RXRα (LBD of RXRα): does not exhibit saturable binding
- Activity of Nurr1 in luciferase reporter assay (full-length receptor, NBRE) [7]: stimulates the activity of Nurr1

Compound: Brc1ccc2[nH]ccc2c1 [5-bromoindole]
- Binding to Arg563Ala/His516Ala double mutant relative to wildtype [2]: eliminated
- Binding affinity for His516Ala mutant relative to wildtype [3]: statistically unchanged
- Cytotoxicity in MN9D cells (MN9D cells): somewhat toxic to cells under certain conditions (≥10 μM, 24 h)
- Th expression, fold-change relative to vehicle (DMSO) [5, 9]: 2.2 fold
- Vmat2 expression, fold-change relative to vehicle (DMSO) [5, 9]: 2.5 fold
- Binding to Arg563Ala mutant relative to wildtype [6]: eliminated

Compound: Oc1cc2cc[nH]c2cc1O [DHI, 5,6-dihydroxyindole]
- Chemical stability in solution [8]: readily auto-oxidizes and polymerizes
- Expression of th and vmat2 in zebrafish (zebrafish): stimulates the expression of th and vmat2

Compound: Nc1ccc2cc[nH]c2c1 [6-aminoindole]
- Cytotoxicity in MN9D cells (MN9D cells): significant cytotoxicity
- Chemical stability in solution [4]: autooxidation and polymerization in solution

Compound: Oc1ccc2cc[nH]c2c1 [6-hydroxyindole]
- Cytotoxicity in MN9D cells (MN9D cells): significant cytotoxicity
- Chemical stability in solution [4]: autooxidation and polymerization in solution
